Measured values from paper PMC10610910 (Science Advances, 2023).

How the values were obtained:
[1] = SEC-SAXS of free HSF2BP; format: physicochemical
Summary of the method: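 Free HSF2BP was loaded at 6 mg/ml onto a BIOSEC 3 column in 25 mM tris-HCl pH 7.5, 250 mM NaCl, 5 mM β-mercaptoethanol, with synchrotron scattering recorded every second during elution. Curves across the elution peak were summed. P(r) was derived so that its Fourier transform fits the SAXS curve.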

[2] = system: endogenous Xenopus BRCA2; settings: Xenopus egg extract; ref [24]; cited from earlier work
[3] = target: T1, HSF2BP (Homo sapiens, UniProt O75031); test: Scanning force microscopy; format: physicochemical; settings: SFM on mica, in air; HSF2BP at 12 nM
T1 sequence (O75031 1-334): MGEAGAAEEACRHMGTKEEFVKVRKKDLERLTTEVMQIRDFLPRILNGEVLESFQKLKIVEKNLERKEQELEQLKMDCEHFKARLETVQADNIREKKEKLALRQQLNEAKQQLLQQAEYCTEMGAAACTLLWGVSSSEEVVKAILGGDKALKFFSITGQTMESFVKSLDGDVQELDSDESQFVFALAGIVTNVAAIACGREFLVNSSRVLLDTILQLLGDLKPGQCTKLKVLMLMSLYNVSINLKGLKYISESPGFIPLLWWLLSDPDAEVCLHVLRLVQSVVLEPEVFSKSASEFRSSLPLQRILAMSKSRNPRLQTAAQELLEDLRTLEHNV
Summary of the method: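 HSF2BP was diluted 10,000-fold to 12 nM in 25 mM tris-HCl pH 7.5, 250 mM NaCl, 5 mM β-mercaptoethanol. It was deposited for 30 s on freshly cleaved mica, rinsed with water, dried under filtered air, and imaged in air by SFM. Particle volume distributions were obtained by kernel density analysis.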

[4] = system: HeLa cells; format: cell-based, human; settings: HeLa stably producing the protein; MMC, cisplatin, talazoparib
Summary of the method: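 HeLa cells in DMEM with 10% fetal calf serum were stably co-transfected (PiggyBac) with GFP-HSF2BP and/or Flag-BRME1 variants, then selected with puromycin (1.5 μg/ml) and G418 (800 μg/ml) for 8 days; mixed populations were used. Seeded 100–1000 cells/well in technical duplicates, drugs added next day: MMC 2 h, cisplatin or talazoparib overnight. Coomassie-stained colonies counted on day 10.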

[5] = target: T1, HSF2BP; test: Mass photometry; format: physicochemical; settings: 25-100 nM
[6] = system: DNA; settings: ref [23]; cited from earlier work
[7] = system: interstrand crosslink repair (pICL) in Xenopus egg extract; settings: Xenopus and human HSF2BP, ref [24]; cited from earlier work
[8] = SEC-MALS molecular mass / oligomeric state; format: physicochemical; settings: 25 mM tris-HCl pH 7.5, 250 mM NaCl, 5 mM β-mercaptoethanol, n = 2

B1: HSF2BP: human HSF2BP, full-length wild type; GFP-HSF2BP in HeLa cells (protein)
chain: MGEAGAAEEACRHMGTKEEFVKVRKKDLERLTTEVMQIRDFLPRILNGEVLESFQKLKIVEKNLERKEQELEQLKMDCEHFKARLETVQADNIREKKEKLALRQQLNEAKQQLLQQAEYCTEMGAAACTLLWGVSSSEEVVKAILGGDKALKFFSITGQTMESFVKSLDGDVQELDSDESQFVFALAGIVTNVAAIACGREFLVNSSRVLLDTILQLLGDLKPGQCTKLKVLMLMSLYNVSINLKGLKYISESPGFIPLLWWLLSDPDAEVCLHVLRLVQSVVLEPEVFSKSASEFRSSLPLQRILAMSKSRNPRLQTAAQELLEDLRTLEHNV
modifications: left off: His6, end not stated, cleaved
- maximal distance ([1]; P(r)): 250 Å
- molar mass (I(0)) ([1]; protein ~50 to 60 μM, pH 7.5, 293.15 K): 156 ± 21 kDa
- effect on BRCA2, in words [2]: leads to DNA crosslink-dependent proteasomal degradation of BRCA2
- particle volume, larger peak [3]: ~190 nm^3
- particle volume, smaller peak [3]: around 95 nm^3
- effect on cell resistance to DNA damage, in words [4]: sensitized cells to DNA damage
- effect on / state of HSF2BP oligomers, in words [5]: at 25 nM, it is a mix of dimers and tetramers
- affinity for DNA, in words [6]: no detectable affinity for DNA
- effect on crosslink repair, in words [7]: inhibit replication-dependent restoration of the genetic information at the crosslink
- apparent molar mass [8]: 136 ± 7 kDa
